Assay [1] can be described thus: Potentiation of D(-)-norepinephrine-induced contraction in Sprague-Dawley rat vas deferens assessed as contraction level at 1 x 10^-4 M relative to norepinephrine. The format is functional. Summed up: (§1)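 Isolated vasa deferentia from male Sprague–Dawley rats (300–350 g) in a 10-ml bath of Tyrode's solution, 37°, gassed with 95% O2/5% CO2. Cumulative NE dose-response curves over 3×10^-7 to 3×10^-5 M, with test agent at 1×10^-4 or 1×10^-3 M. Isotonic contractions recorded kymographically, 5 min between contractions after washout. Response expressed as percent of NE cumulative maximum (=100%), calculated per preparation. PD2 given as mean ± SE of ten curves; t test.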

Assay [2] is filed under the species Rattus norvegicus. Briefly: (§2) Potentiation of D(-)-norepinephrine-induced contraction in reserpine-treated Sprague-Dawley rat vas deferens assessed as contraction level at 1 x 10^-4 M relative to norepinephrine. The format is functional. Summed up: (§3)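 Rats were reserpinized with 5 mg/kg ip 24 hr before the experiment. Vasa deferentia were then set up in Tyrode's solution at 37°, gassed with 95% O2/5% CO2. Cumulative NE curves over 3×10^-7 to 3×10^-5 M, with test agent present. Isotonic contractions recorded kymographically. Response as percent of NE cumulative maximum; mean ± SE; t test.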

In assay [3] the test system is Vas deferens. Briefly: Inhibition of D(-)-norepinephrine-induced contraction in Sprague-Dawley rat vas deferens assessed as contraction level at 1 x 10^-3 M relative to norepinephrine. The format is functional. Further details: scale not given: the % may be the effect or the level left. The essentials:
as §1

The species named for assay [4] is Rattus norvegicus. Kind of assay: (§4) Potentiation of D(-)-norepinephrine-induced contraction in reserpine-treated Sprague-Dawley rat vas deferens assessed as contraction level at 1 x 10^-3 M relative to norepinephrine. The format is functional. Summed up: as §3
The species entered for assay [5] is Rattus norvegicus. Briefly: Potentiation of D(-)-norepinephrine-induced contraction in reserpine-treated Sprague-Dawley rat vas deferens at 1 x 10^-2 M relative to control. The format is functional, tissue-based. Summed up: as §3
The test system of assay [6] is Vas deferens. Briefly: Inhibition of norepinephrine uptake in Sprague-Dawley rat vas deferens at 1 x 10^-4 M after 60 mins by fluorometric analysis. The format is functional. Summed up: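 Rat vas deferens pieces (50–60 mg, two per rat) incubated free-floating for 60 min at 37° in oxygenated Tyrode's with NE 1.5×10^-7 M, with or without test agent at 1×10^-4 M. Tissue then washed three times for 5 sec, and total catecholamines estimated fluorometrically by autoanalyzer. Mean ± SE of five experiments; t test vs control.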

The nature of assay [7]: Induction of norepinephrine release in Sprague-Dawley rat vas deferens at 1 x 10^-4 M after 30 mins by fluorometric analysis. The format is functional. The essentials: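 Rat vas deferens pieces incubated 30 min in oxygenated Tyrode's with agent at 1×10^-4 M. Total catecholamines then measured fluorometrically by autoanalyzer. Mean ± SE of five experiments; t test vs control.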

Assay [8] concerns Canis familiaris. Kind of assay: Reduction of blood pressure in mongrel dog at 1 to 2 mg/kg, iv by electrocardiograph analysis. The format is functional, organism-based. The settings on record: Canis lupus familiaris. The essentials:
(§5)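 Dog blood pressure recorded after iv injection via a right femoral vein cannula (1–2 mg/kg), each dose washed in with 0.5 ml saline. Where stated, β blockade with propranolol 2 mg/kg, checked for adequacy with […].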

The species named for assay [9] is Oryctolagus cuniculus. Kind of assay: Inhibition of spontaneous contractions in isolated rabbit atria at 1 x 10^-3 M. The format is functional. Conditions: Cardiac atrium.
Assay [10] is filed under the species Oryctolagus cuniculus. Briefly: Increase in spontaneous contractions in isolated rabbit atria at 1 x 10^-4 M. The format is functional. The settings on record: Cardiac atrium.
The test system of assay [11] is Canis familiaris. Briefly: Induction of beta-adrenergic response in mongrel dog at 2 mg/kg, iv by electrocardiograph analysis. Also noted: dose 2 mg/kg. The format is functional, organism-based. Conditions: Canis lupus familiaris.
The test system of assay [12] is Canis familiaris. Kind of assay: Increase in diastolic blood pressure in mongrel dog at 2 mg/kg, iv by electrocardiograph analysis. The format is functional, Canis lupus familiaris, Artery.
Assay [13] relates to Canis familiaris. Kind of assay: Increase in systolic blood pressure in mongrel dog at 2 mg/kg, iv by electrocardiograph analysis. The format is functional, Canis lupus familiaris, Artery.
Assay [14] has as its system Canis familiaris. Kind of assay: Increase in pulse pressure in mongrel dog at 2 mg/kg, iv by electrocardiograph analysis. The format is functional, Canis lupus familiaris.
Assay [15] has as its system Canis familiaris. Kind of assay: Reduction of diastolic blood pressure in mongrel dog at 2 mg/kg, iv by electrocardiograph analysis in presence of alpha-blocker phenoxybenzamine. The format is functional, organism-based. Also noted: dose 2 mg/kg. The settings on record: Canis lupus familiaris, Artery.
Assay [16] relates to Canis familiaris. Briefly: Reduction of systolic blood pressure in mongrel dog at 2 mg/kg, iv by electrocardiograph analysis in presence of alpha-blocker phenoxybenzamine. The format is functional, organism-based. Also noted: dose 2 mg/kg. The settings on record: Canis lupus familiaris, Artery.
For assay [17], the system named is Canis familiaris. Kind of assay: Reduction of pulse pressure in mongrel dog at 2 mg/kg, iv by electrocardiograph analysis in presence of alpha-blocker phenoxybenzamine. The format is functional, organism-based. Also noted: dose 2 mg/kg. Conditions: Canis lupus familiaris.
Assay [18] deals with Canis familiaris. Briefly: Induction of beta-adrenergic response in mongrel dog at 2 mg/kg, iv by electrocardiograph analysis in presence of propranolol. The format is functional, organism-based. Also noted: dose 2 mg/kg. The settings on record: Canis lupus familiaris.
In assay [19] the test system is Canis familiaris. Kind of assay: Reduction of diastolic blood pressure in mongrel dog at 1 to 2 mg/kg, iv up to 30 seconds by electrocardiograph analysis in presence of alpha-blocker phenoxybenzamine. Conditions: dose mg/kg 1-2. The format is functional, Canis lupus familiaris, Artery. Summed up:
(§6)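 Dogs pretreated with phenoxybenzamine 3 mg/kg as α-blocker, blockade checked with […]. Test agents given iv (1–2 mg/kg) via a femoral vein cannula, washed in with 0.5 ml saline; tracheotomized animals. Systolic, diastolic and pulse pressure followed over an initial 30-sec phase and a second phase of about 30 min.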

Assay [20] has as its system Canis familiaris. Kind of assay: Reduction of systolic blood pressure in mongrel dog at 1 to 2 mg/kg, iv up to 30 seconds by electrocardiograph analysis in presence of alpha-blocker phenoxybenzamine. The format is functional, Canis lupus familiaris, Artery. Conditions: dose mg/kg 1-2. Summed up: as §6
Assay [21] relates to Canis familiaris. Briefly: Reduction of pulse pressure in mongrel dog at 1 to 2 mg/kg, iv up to 30 seconds by electrocardiograph analysis in presence of alpha-blocker phenoxybenzamine. The format is functional, organism-based. The settings on record: Canis lupus familiaris. The essentials:
as §6

Assay [22] concerns Canis familiaris. Kind of assay: Reduction of diastolic blood pressure in mongrel dog at 1 to 2 mg/kg, iv up to 30 mins by electrocardiograph analysis in presence of alpha-blocker phenoxybenzamine. The settings on record: dose mg/kg 1-2. The format is functional, Canis lupus familiaris, Artery. The essentials: as §6
The test system of assay [23] is Canis familiaris. Kind of assay: Reduction of systolic blood pressure in mongrel dog at 1 to 2 mg/kg, iv up to 30 mins by electrocardiograph analysis in presence of alpha-blocker phenoxybenzamine. The format is functional, Canis lupus familiaris, Artery. Conditions: dose mg/kg 1-2. The essentials: as §6
Assay [24] relates to Canis familiaris. Kind of assay: Reduction of blood pressure in mongrel dog at 1 to 2 mg/kg, iv by electrocardiograph analysis in presence of propranolol. The format is functional, organism-based. Conditions: Canis lupus familiaris. Summed up:
as §5

Assay [25] relates to Canis familiaris. Briefly: Reduction of pulse pressure in mongrel dog at 1 to 2 mg/kg, iv up to 30 mins by electrocardiograph analysis in presence of alpha-blocker phenoxybenzamine. The format is functional, Canis lupus familiaris. The settings on record: dose mg/kg 1-2. Summed up: as §6
Assay [26] in a line: Potentiation of D(-)-norepinephrine-induced contraction in Sprague-Dawley rat vas deferens assessed as contraction level at 1 x 10^-2 M relative to norepinephrine. The format is functional.
Assay [27] in a line: as §2. The format is functional. The essentials:
as §3

Assay [28] in a line: as §4. The format is functional. Summed up:
as §3

Assay [29] is filed under the species Oryctolagus cuniculus. Kind of assay: Inhibition of spontaneous contractions in isolated rabbit atria at 1 x 10^-4 M. The format is functional. The settings on record: Cardiac atrium.
The subject of assay [30] is Canis familiaris. Kind of assay: Reduction of blood pressure in iv dosed mongrel dog by electrocardiograph analysis in presence of hexamethonium and atropine. Conditions: Canis lupus familiaris. The format is functional, organism-based.

Active and inactive are the calls of the source. The calls are words filed in the database; no cut-off is given here.

Drawing on ChEMBL document CHEMBL3272180, “A conformational study of beta-phenethanolamine receptor sites. 8. Pharmacological study of 3-isopropylamino-2-phenyl-trans-2-decalols” (1976), this text covers Activity and inhibition for 7 compounds.

Turning to `CC(C)N[C@@H]1C[C@@H]2CCCC[C@H]2C[C@@]1(O)c1ccccc1`, the Activity is 94% in assay [1], 16% with Vas deferens [3], 9.5 µg/g with Vas deferens [6] and 8.1 µg/g in assay [7]. The result in the assay filed under Rattus norvegicus [2], in the assay listed under Rattus norvegicus [4], in the assay listed under Rattus norvegicus [5], in the assay on Canis familiaris [8] and in the assay listed under Oryctolagus cuniculus [10] was Active. In addition, the inhibition entry in the assay listed under Oryctolagus cuniculus [9] is “Active”.
As for `CN[C@@H](C)[C@H](O)c1ccccc1` [EPHEDRINE], the result in the assay with Canis familiaris [11] was Active. For the same compound, the Activity in the assay on Canis familiaris [12], in the assay with Canis familiaris [13] and in the assay on Canis familiaris [14] was 40 mmHg throughout. For the same compound, the outcome with Canis familiaris [15], in the assay on Canis familiaris [16], in the assay with Canis familiaris [17] and in the assay with Canis familiaris [18] was inactive.
As for `CC(C)N[C@H]1C[C@@H]2CCCC[C@H]2C[C@@]1(O)c1ccccc1`, the Activity in assay [1] stood at 96%; with Vas deferens [3], 10%; in the assay with Vas deferens [6], 9.6 µg/g; in assay [7] it was 7.8 µg/g; with Canis familiaris [19], 50 mmHg; in the assay on Canis familiaris [20] it was 50 mmHg. The Activity was determined as 30 mmHg with Canis familiaris [22], 15 mmHg in the assay with Canis familiaris [23] and 15 mmHg in the assay on Canis familiaris [25]. Further, the result in the assay filed under Rattus norvegicus [2], in the assay filed under Rattus norvegicus [4], in the assay listed under Rattus norvegicus [5], in the assay on Canis familiaris [8], in the assay with Canis familiaris [21] and in the assay with Canis familiaris [24] was Active. Besides, the outcome in the assay filed under Oryctolagus cuniculus [10] was Active. For the same compound, in the assay listed under Oryctolagus cuniculus [9], the inhibition entry is “Active”.
In the case of `CC(C)N[C@H](C)[C@H](O)c1ccccc1`, the Activity was found to be 145% in [1], 70% in [26], 9.3 µg/g with Vas deferens [6] and 7.4 µg/g in assay [7]. Also, the result in the assay listed under Rattus norvegicus [2], in the assay listed under Rattus norvegicus [4], in the assay listed under Rattus norvegicus [5] and in the assay with Canis familiaris [8] was Active. For the same compound, in the assay listed under Oryctolagus cuniculus [9], the inhibition entry was “Active”.
For `CC(C)N[C@H]1C[C@@H]2CCCC[C@H]2C[C@]1(O)c1ccccc1`, the Activity worked out at 132% in [1]; 130% in assay [27]; 88% in the assay with Vas deferens [3]; 84% in assay [28]; 9.1 µg/g in the assay with Vas deferens [6]; 7.9 µg/g in assay [7]. In addition, the result in the assay listed under Rattus norvegicus [5], in the assay on Canis familiaris [8] and in the assay filed under Oryctolagus cuniculus [10] was Active. Moreover, the inhibition result in the assay listed under Oryctolagus cuniculus [9] is “Active”.
For the compound `CC(C)N[C@@H]1C[C@@H]2CCCC[C@H]2C[C@]1(O)c1ccccc1`, the Activity in [1] came to 128%; in the assay on Vas deferens [3] it was 85%; with Vas deferens [6], 9.3 µg/g; in [7] it was 7.7 µg/g. Also, the result in the assay listed under Rattus norvegicus [2], in the assay listed under Rattus norvegicus [4], in the assay filed under Rattus norvegicus [5] and in the assay on Canis familiaris [8] was Active. Besides, the inhibition entry in the assay listed under Oryctolagus cuniculus [29] is “Active”.
Regarding `CC(C)N[C@@H](C)[C@H](O)c1ccccc1`, the Activity in assay [1] came out at 158%; in assay [26], 90%; in the assay with Vas deferens [6], 9.2 µg/g; in assay [7], 7 µg/g; with Canis familiaris [19], 50 mmHg; in the assay with Canis familiaris [20], 50 mmHg. In addition, the Activity with Canis familiaris [22] amounted to 30 mmHg; with Canis familiaris [23], 15 mmHg; in the assay on Canis familiaris [25], 15 mmHg. In addition, the result in the assay listed under Rattus norvegicus [2], in the assay filed under Rattus norvegicus [4], in the assay listed under Rattus norvegicus [5], in the assay with Canis familiaris [8], in the assay on Canis familiaris [21] and in the assay with Canis familiaris [24] was Active. Moreover, the result in the assay with Canis familiaris [30] was Active. Further, the inhibition result in the assay filed under Oryctolagus cuniculus [29] was “Active”.
